Assay results published in the EternaBench riboswitch data.

System: MS2 coat protein
Test: apparent Kd, MS2 coat protein; higher = weaker binding; RNA-MaP array; FMN 200 µM where present
Summary of the method: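 Apparent Kd: the median of filtered binding-curve fits from single clusters. Designs were transcribed on Illumina sequencing-chip clusters by stalled E. coli RNA polymerase and titrated with SNAP-549-labelled MS2 coat protein from 0.7 or 1.5 nM, doubling to 3 µM, in 100 mM Tris-HCl pH 7.5, 80 mM KCl, 4 mM MgCl2, BSA, DTT, yeast tRNA and Tween-20. Each series ran without and then with constant ligand, and green signal was normalised to red-channel RNA signal and control-cluster median Fmax.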

[1] = designed as: ON switch for flavin mononucleotide, no ligand
[2] = ligand present: flavin mononucleotide, designed as: ON switch for flavin mononucleotide
[3] = designed as: OFF switch for flavin mononucleotide, no ligand
[4] = ligand present: flavin mononucleotide, designed as: OFF switch for flavin mononucleotide

Sequence	apparent Kd [1] [nM]	apparent Kd [2] [nM]	apparent Kd [3] [nM]	apparent Kd [4] [nM]
AAAUAAAUGACUAAGGAUAUAUCAGAGAAAACAUGAGGAUCACCCAUGUAAUAAUAAAAAGGGUGAUAGAAGGUAGUCAACAAACA	222	44.5	–	–
CCGUGACAUGAGGAUCACCCAUGUACUCGAGAAAUCGAGUGUAGAAGGGUGACCGGUCGUUUGGCACAGGAUAUACACGGUGUG	16.6	8.92	–	–
GUGUACAGAGGAUAUACAUAAGCAUGGAAACAUGCAACCUCACAUGAGGAUCACCCAUGUAGAAGGCUGUACAC	–	–	161	65.3
UGAGCCUCGUGAGGAUAUACAUGAGGAUCACCCAUGUAAAUGAAAGAUACGUCGAAACGACGAAUGUAGAAGGCACGAGGCUCA	–	–	18.4	61.3
AAUCAGCGGAACUUGACAUCCUUACAUGAGGAUCACCCAUGUCAGGAUAUAUGCUCUCGAGCUGCAUAGAAGGGACAUAGUGGG	–	–	37.7	56
GCAAAGCCUGACAUGAGGAUCACCCAUGUUAGAUUGUUAUGUCAGGAUAUUGUCUAGAAACUAGACAAGAAGGGAUGCUUUGCC	734	51.3	–	–
AUCAGCUCGUCAGGAUAUACGUCACUGCGUCAGCAGUGUGGUAAGAUCACAUGAGGAUCACCCAUGUAGAAGGGACGAGCUAAU	–	–	13.7	334
GUUUUUCCUCAUGUACAUGAGGAACAUGAGGAUCACCCAUGUAGAAGGAUUUCCCUUAAAUUAAAAUAGGAUAUACAUAUAUUU	–	–	88.6	58.9
ACGGAGCUAGGAUAUACAUGAGGAUCACCCAUGUAUGAUGCGGCGCCCUUUUGCGCCUGUAGAAGGAGCACCGU	–	–	15.9	16.5
UUAUUUAUGUAAGGAUAUCGAUUAUAUACACAUCCUACAUGAGGAUCACCCAUGUUUUAUUUUUUCGAGAAGGUACAUUGUCGG	51.7	47.4	–	–
CAUAUCGUAACAGGAUAUAUGAGUCCUACAUGAGGAUCACCCAUGUAGGUGAUCUAACGAGAUUAGUAGAAGGGUUACGAUAUG	16.6	8.68	–	–
AAUGUUUGAUUCCACUUAUACAUGAGGAUCACCCAUGUUAUCGAGGAUAUGCAUUAGAGUGUUUAGCAGAAGGCGAUGUAAAUG	–	–	7.34	24.1
CGCAAACAUGAGGAUCACCCAUGUCAAUGUGAUCAAGGAUAUGGGUUCCGAAAUGGAACACCAGAAGGUGAGUAAU	142	37.3	–	–
AAUAUACAUGAGGAUCACCCAUGUUUUGGUGUAUGAGGAUAUAAAAACAAUUACAUAAAAUUAGAAGGCAUAACUA	28.2	24	–	–
AAAUACGGUCAAGGAUAUGUAUAAAAGAUAAGAAAACAUGAGGAUCACCCAUGUAUAUGGUGGGAACAGAAGGUGAAUAAGUAA	–	–	182	142
UCCAUCGUAUGAGGAUAUGGAACUGAAACAGUUCCAGAAGGCAUGUCAAUAGACAUGAGGAUCACCCAUGUAUUAUCGAUGGAA	429	42.9	–	–
UUAAUGUGAGGAUAUCAGGUGUGCUAGCGUACUGGUACAUCUGAGAAGGCACAUGAGGAUCACCCAUGUUCUUC	–	–	37	135
CGGCAAGUCGUAGGAUAUGGUGAUGUACAUGAGGAUCACCCAUGUCCGUCUUCUCUCACAAGAUGCCAGAAGGGCGACUUCCGG	829	340	–	–
AGCACGAAAGUGCAACGAUGUACGAGAAGGACAUGAGGAUCACCCAUGUAGCAGUAACUGCAAAUGUAGGAUAUCGUACAUCGA	–	–	6.54	14.7
GGAUGACAAAGUCAUCCAAAUCGAACAUGAGGAUCACCCAUGUAGGAUAUGCUUCUCAAAGAGAAGCAGAAGGACAUGUGCUUU	–	–	37.8	228
AUCAUCUCGUCAGGAUAUACGUCACUGCGUCAGCAGUGUGGUAAGAUCACAUGAGGAUCACCCAUGUAGAAGGGACGAGCUGAU	–	–	14.4	226
AAUAGUACAGGAUAUACAUGAGGAUCACCCAUGUGAAAAUUAAGUGGCGUACCACAAAGUAGAAGGGUACUGGA	–	–	22.8	71.4
AAGUCUGUACGAGGAUAUCAGUUGUAUCUAAAUUCAACAUGAGGAUCACCCAUGUUGCAAUAGGGUGAGAAGGCGUGUGGGCAA	70.1	21.6	–	–
UUGGACGUCGUAGGAUAUGUAGGAUAUUGCUACAUGAGGAUCACCCAUGUUGACAUGGAAGAAGGACAGAAGGACGAUGUCCAU	43.8	5.59	–	–
GGUGCGUAUGUGAGGAUAUGCUGGUCCUUGGAUCAGCAGAAGGCACAUGAGGAUCACCCAUGUGGUGUCGUACC	–	–	357	23.5
AGCAUGUAAGGAUAUGUAACGCGGCGUUCAUUCGUCGUCCCACAGAAGGUACAUGAGGAUCACCCAUGUGCUCC	–	–	42	77.7
GAAGACAUAGUUCAGGAUAUAGGAAUAGUCACAUGAGGAUCACCCAUGUGCAUUUAUAUGCGCACUUAGAAGGGAGGUAGUUAUC	36.3	41	–	–
GCGUCAGAAUUAAUUGUGACAUACAGAAGGCAAUAUUAAGGUUAAGACAUGAGGAUCACCCAUGUUGAGGAUAUGUAGUGACGC	–	–	8.9	15.8

Sequence	apparent Kd [1] [nM]	apparent Kd [2] [nM]	apparent Kd [3] [nM]	apparent Kd [4] [nM]
CGGCAAGUCACAGGAUAUGGUGAUGUACAUGAGGAUCACCCAUGUCCGUCUUCUCUCACAAGAUGCCAGAAGGGUGACUCCCGG	852	120	–	–
ACAUGAUAUGUAGGAUAUCACAUUAAUUGAUUAAUAUAUGAAUAUAGAAUUUGAGAAGGACAUUUACAUGAGGAUCACCCAUGU	–	–	15.7	10.8
CUAGCUAUCGGAGGAUAUUCAUACCGGAAACGGACAUGAGGAUCACCCAUGUGCCGAAAGGCUUGGGAGAAGGCCGAUAGCUAG	272	20.6	–	–
GGAACAACAUGAGGAUAUCGAUGAGUAUAGAGUCGAGAAGGCAUGUCAUAAGACAUGAGGAUCACCCAUGUAGUUACAAUACCA	1010	69.2	–	–
UUGGACGUCGUAGGAUAUGUAGGAUAUUCCUACAUGAGGAUCACCCAUGUUGACAUGGAAGAAGGACAGAAGGACGAGGUCCAU	241	4.93	–	–
UGGUACUAGGGAGGAUAUGGGAAGAUACAUGAGGAUCACCCAUGUUUAAGAAUGCCCAGAGGCAACUAGAAGGCCCUAGUACCU	66.2	16.9	–	–
AUGGGCUAAGGAUAUAGACGACGACACAUGAGGAUCACCCAUGUCAGUAAUGGGUCUUGGCUAGAAGGUAGAACCC	–	–	44.5	72.7
CAGUACUGAGGAUAUACAUGAGGAUCACCCAUGUGAACCAGCUAGGAAACUAGCAAAGGUAGAAGGCAGUACUG	–	–	21.3	259
GGAGCUCCUGACAUGAGGAUCACCCAUGUUCACUUAUUAACUCAGGAUAUCGUCUCGAAACGAGACGAGAAGGGAGAUGCUCCU	8.36	6.76	–	–
GGGCUGUCAGGAUAUGGGCUCGGGCUCGAAAGGGCUCGGGCUCAGAAGGGACAUGAGGAUCACCCAUGUGGCCC	–	–	35.7	32.8
AAGCCACAUGAGGAUCACCCAUGUCAGGAUAUCUCGAAAAGCAUAGAAAUAUGCGAAGAGAGAAGGGACUACUC	–	–	43.1	67.7
CCAUUUCUGUAAGGAUAUAUAAACAUGACGAUACAUGAGGAUCACCCAUGUGUAGAAGGUACAAAUACAUAUAAUACAAUGCUC	–	–	13.1	11.7
GCUGUCGUAUGAGGAUAUGGUCAGCUUUGCUGACCAGAAGGCAUGUCAAUAGACAUGAGGAUCACCCAUGUAGUAAAGACAGCA	402	39	–	–
CAGCUGAAAGUCAGGAUAUCUAGAGCUGCGGCUCUAGAGAAGGGACAUGAGGAUCACCCAUGUGAUCACAGCUG	–	–	1440	150
ACAUGAGGAUCACCCAUGUUAUGUUGGGUACUAAAUUAUUCGUAGGAUAUCGUAGCUAGUUUGUGCGAGAAGGACGCAGUUUUU	–	–	257	277
GGUACCUUCACAGGAUAUGCUAUCCUUUGGGUAGCAGAAGGGUGAUACAUGAGGAUCACCCAUGUGGUGCCAGGGCGUGAGCCC	1090	305	–	–
UGAUCGAGAGAUCUUAGAUUCUGCAAGGAUAUGCAGGAGUUGCGCUUUACAUGAGGAUCACCCAUGUAGAAGGUGUAGAGUCUA	–	–	6.62	8.08
AGUCGGAGCAGAGGAUAUACAUGAGGAUCACCCAUGUAAAUGGAAGAAGCCUGGAAACAGGCAAUGUAGAAGGCUGCUCCGACA	–	–	132	708
UGUCGGAGCAGAGGAUAUUACAUGAGGAUCACCCAUGUAUGAACCAAUAGAUGGAAACAGCAAUGUAAGAAGGCUGCUCCGACA	–	–	95.9	346
UAAGUUUUGGUAGGAUAUACUUUAAAUUUCUCUAUCCAUACAUGAGGAUCACCCAUGUUUACAUUGUAGAAGGACCACUAUGUU	–	–	24.6	19.7
UCCUACAUGGGAGGAUAUCCUCAUGAGACAUGAGGAUCACCCAUGUAUUAUAAGCCGAAAGGCAAGGAGAAGGCCCAUGUAGGU	34.9	18	–	–
CGAAGUCCGUAGAAGGGUGACAUGAGGAUCACCCAUGUGCGAGCGGAGGGAGUCAGCGGCUCGCCACAGGAUAUACGGAGCACG	61.2	51	–	–
GUAUCGUGAGGAUAUCCAAUAUAUGACAUGAGGAUCACCCAUGUUUCCACUCGUACCUCCGGAGAAGGCACAGUUU	–	–	32.2	27.9
UGCGGUUGAGGAUAUACGUAGAAAUAGAUUCAUGUAAAACUACAUGAGGAUCACCCAUGUAGAAGGCAAUCGCU	–	–	25.7	217
GCGAUAACAUGAGGAUCACCCAUGUAUGUGGCGGGCCCUACGAGAAGGCCAUGUAACAAAUACAUGGAGGAUAUCGGAUGAGUU	153	26.6	–	–
UUAUUAUAUGUAGGAUAUGCGUAUUAUUGUUAUGCAGAAGGACAUGAGGAUCACCCAUGUAUAUUAUUGUUAUGUAUUAUAUAU	–	–	30.5	69.3
GGCUCCGCUCGAGGAUAUAGCUGCAUGUAGUGUCCUGAGGCACAUGAGGAUCACCCAUGUGUAGGCUAGAAGGCGACGGACGCU	–	–	76.1	138
